According to ChEMBL document CHEMBL5357044, “Discovery of a dual-acting inhibitor of interleukin-1β and STATs for the treatment of inflammatory bowel disease” (RSC Med Chem, 2024):
Calls of active or inactive are those of the source.

Legend:
Mus musculus [1] = experiment: Anti-colitis activity against DSS-induced ulcerative colitis mouse model assessed as increase in body weight at 0.2 to 0.6 mg/kg, ip treated every 72 hrs for 9 days; type: functional, organism-based; conditions: dose 0.2-0.6 mg/kg, time 9.0 day
Procedure, shortened: (§1)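 Mice given 2.5% DSS water days 1–7, then water to day 9. Dosing: i.p. 0.2 or 0.6 mg kg−1 in 50% PEG300 on days 2, 5, 8. Body weight and fecal occult blood scored daily. Colon length measured after sacrifice on day 9. Mean ± s.e.m.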

[2] = target: NACHT, LRR and PYD domains-containing protein 3 (Mus musculus) (UniProt Q8R4B8); experiment: Inhibition of NLRP3 inflammasome activation in mouse J774.A1 cells assessed as NLRP3 ubiquitination at 100 nM pretreated for 1 hr followed by nigericin treatment for 1 hr; conditions: time 2.0 hrs
NACHT, LRR and PYD domains-containing protein 3 (Mus musculus), sequence (Q8R4B8 whole entry, the tested form may be a part): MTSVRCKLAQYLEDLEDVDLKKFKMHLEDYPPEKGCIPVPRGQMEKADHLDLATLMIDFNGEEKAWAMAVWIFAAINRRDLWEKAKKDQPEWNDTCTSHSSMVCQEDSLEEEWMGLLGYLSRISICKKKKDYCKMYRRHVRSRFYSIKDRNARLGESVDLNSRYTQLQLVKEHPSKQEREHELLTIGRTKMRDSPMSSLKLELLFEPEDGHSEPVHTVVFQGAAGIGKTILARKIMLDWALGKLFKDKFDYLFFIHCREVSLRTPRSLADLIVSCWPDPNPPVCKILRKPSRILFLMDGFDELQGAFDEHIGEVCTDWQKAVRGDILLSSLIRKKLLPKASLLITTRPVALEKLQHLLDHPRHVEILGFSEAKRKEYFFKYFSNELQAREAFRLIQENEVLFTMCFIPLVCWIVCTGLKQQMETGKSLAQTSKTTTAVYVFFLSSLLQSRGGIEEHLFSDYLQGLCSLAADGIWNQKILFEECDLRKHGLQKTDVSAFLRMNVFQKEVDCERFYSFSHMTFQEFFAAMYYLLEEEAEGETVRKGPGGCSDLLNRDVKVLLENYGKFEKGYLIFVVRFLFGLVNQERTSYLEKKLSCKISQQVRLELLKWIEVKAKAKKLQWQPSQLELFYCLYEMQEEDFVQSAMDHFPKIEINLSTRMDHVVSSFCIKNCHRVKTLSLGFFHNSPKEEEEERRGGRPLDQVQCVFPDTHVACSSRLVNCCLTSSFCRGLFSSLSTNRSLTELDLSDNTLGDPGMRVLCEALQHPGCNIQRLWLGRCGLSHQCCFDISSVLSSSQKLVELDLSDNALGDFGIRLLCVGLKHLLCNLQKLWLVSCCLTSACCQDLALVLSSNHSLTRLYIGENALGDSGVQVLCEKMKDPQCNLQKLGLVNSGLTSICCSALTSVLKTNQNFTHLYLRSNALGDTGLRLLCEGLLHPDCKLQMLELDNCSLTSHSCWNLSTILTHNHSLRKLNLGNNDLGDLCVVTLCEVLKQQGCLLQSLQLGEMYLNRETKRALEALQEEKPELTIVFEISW

Mus musculus [3] = experiment: Anti-colitis activity against DSS-induced ulcerative colitis mouse model assessed as increase in colon length at 0.2 to 0.6 mg/kg, ip treated every 72 hrs for 9 days; type: functional, organism-based; conditions: dose 0.2-0.6 mg/kg, time 9.0 day; procedure, shortened: as §1

Cc1cc(/C=C/C(=O)c2ccc(C(=O)N[C@@H](Cc3ccccc3)C(=O)N[C@@H](CC(C)C)B(O)O)cc2)cc(C)c1O
active: Activity (Mus musculus [1]) | inhibition [2] | Activity (Mus musculus [3])
